Shown are actives, neighbours in structure and some others; about 1.9% of the full set was active somewhere.
FAS-TE inh: FAS thioesterase (human) inhibition; P49327; recombinant FAS-TE, OMFH fluorogenic substrate, fluorescence endpoint; inhibition, % at 15 µM; 360,000 compounds, 0.67% hits;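 active = compounds whose normalised, plate-corrected inhibition of enzyme fluorescence in the single-dose primary screen is 50% or more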;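 also: 0% = DMSO with enzyme and 100% = substrate without enzyme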
SENP1 inh: blocks the human SENP1 SUMO protease catalytic domain; Q9P0U3; recombinant SENP1 catalytic domain, CyPet-SUMO1-YPet FRET cleavage; inhibition, % at 10 µM; 360,000 compounds, 0.21% hits; AID 624204;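 active = inhibition at least 30% at 10 µM, raw YFP signal under a set limit, fluorescence ratio 0.5 to 1.5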;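 also: 0% = enzyme with DMSO and 100% = no enzyme wells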
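Material – human SENP1 catalytic domain · Input – SENP1 enzyme, 20 pM final · Compound dosing – single concentration of 10 µM compound, 0.5% DMSO final · Timing – enzyme reaction for 50 min at room temperature, dark · Measured by – FRET fluorescence in CFP and YFP emission channels · Control set – no-enzyme wells low, DMSO-plus-enzyme wells high control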
ADAM17 inh: ADAM17 inhibition, QFRET primary screen | 370,000 compounds, 0.83% hits | P78536 | recombinant ADAM17, EDANS/DABCYL FRET peptide cleavage | AID 720648 | inhibition, % at 6.95 µM;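 active = inhibition above the mean of compounds lying between control limits plus 3 SD, set per campaign, cut at about 8.5% in these data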;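 also: 0% = DMSO-only wells as the low control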
ADAM10 inh: inhibitors of human ADAM10 | recombinant ADAM10, EDANS/DABCYL FRET peptide cleavage, 3 h | inhibition, % at 7 µM | 370,000 compounds, 0.62% hits;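 active = inhibition above a per-campaign cutoff equal to the mean of compounds falling between control-based bounds plus 3 SD, cut at about 20% in these data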;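 also: 0% = DMSO wells while the 100% control is not disclosed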
Target sequence (O14672 214-748 limits assumed): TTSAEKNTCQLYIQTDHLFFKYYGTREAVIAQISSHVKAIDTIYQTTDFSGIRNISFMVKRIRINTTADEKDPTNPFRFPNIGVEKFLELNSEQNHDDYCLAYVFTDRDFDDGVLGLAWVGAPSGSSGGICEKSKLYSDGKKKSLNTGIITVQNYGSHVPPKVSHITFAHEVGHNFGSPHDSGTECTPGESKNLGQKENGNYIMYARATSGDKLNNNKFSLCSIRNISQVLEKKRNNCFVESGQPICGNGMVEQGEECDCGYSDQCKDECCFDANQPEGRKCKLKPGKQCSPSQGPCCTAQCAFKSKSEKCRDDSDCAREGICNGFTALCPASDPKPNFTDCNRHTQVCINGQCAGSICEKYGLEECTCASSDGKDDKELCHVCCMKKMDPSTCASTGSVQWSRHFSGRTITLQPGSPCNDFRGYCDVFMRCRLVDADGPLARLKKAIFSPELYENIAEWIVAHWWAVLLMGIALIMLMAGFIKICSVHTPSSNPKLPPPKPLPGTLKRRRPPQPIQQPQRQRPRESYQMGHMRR
ADAM10 counter: ADAM10 inhibition, counter-screen for ADAM17 exosite hits; AID 743256; recombinant ADAM10, EDANS/DABCYL FRET peptide cleavage, 3 h; 2,900 compounds, 47% hits; inhibition, % at 6.95 µM; shares compounds with ADAM17 inh;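 active = mean inhibition over the triplicate runs exceeds the activity threshold set in the earlier primary screen, cut at about 20% in these data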;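 also: 0% = DMSO wells and 100% = marimastat wells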
ADAM17 confirm: confirmation of inhibitors of human ADAM17; AID 743257; 2,900 compounds, 65% hits; inhibition, % at 6.95 µM; shares compounds with ADAM17 inh; recombinant ADAM17, EDANS/DABCYL QFRET peptide cleavage;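 active = mean inhibition across replicates above the hit cutoff set in the primary screen, cut at about 8.5% in these data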;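 also: 0% = DMSO wells and 100% = marimastat wells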
* hit, by the source's call; / = not tested or not shown.

SMILES	FAS-TE inh	SENP1 inh	ADAM17 inh	ADAM10 inh	ADAM10 counter	ADAM17 confirm
COc1ccc(-c2nc(NC(=O)C3CC(=O)N(Cc4ccco4)C3)sc2C)cc1 (configuration not stated)	6	0	9.1*	-4	10	7
CC(C)(C)C(=O)/C=c1\[nH]c(=O)/c(=C\c2ccc(F)cc2)s1	0	-7	10*	18	3	6
CCOC(=O)[C@]12CCCC3=C1N(CCC3)C(=O)[C@@H](CC(=O)NCCC(C)C)C2	/	/	-1	-2	/	/
Cc1cc(-c2csc(NC(=O)c3cc4ccccc4o3)n2)c(C)n1C	-6	-9	11*	14	16	7
Cc1ccccc1-c1nnn(Cc2ccc(F)cc2Cl)n1	32	1	10*	11	18	11*
C=CCC[C@H](Cc1ccc(F)cc1)C(=O)O[C@H](CNC(=O)[C@@H](CC=C)CC(=O)N(CCO)Cc1ccccc1)c1ccccc1	23	2	11*	14	45*	22*
OC(c1ccccc1)(c1ccccc1)C1CCN(CCCOc2ccc(C(F)(F)F)cc2)CC1	/	/	11*	11	24*	9.8*
CS(=O)(=O)NCc1nnc(SCC(=O)NC2CCCCC2)n1-c1ccc(F)cc1	-5	2	9.1*	10	-1	5
C[C@H](CO)N1C[C@H](C)[C@@H](CN(C)S(=O)(=O)c2ccc(F)cc2)Oc2ccc(NC(=O)Nc3ccc(C(F)(F)F)cc3)cc2C1=O	17	2	9.0*	26*	37*	19*
CCNC(=S)N1CCC(C(O)(c2ccccc2)c2ccccc2)CC1	-3	2	-3	-5	/	/
CCOc1ccc(-c2c(C(=O)N/N=C/C3CC=CCC3)nnn2-c2nonc2N)cc1 (configuration not stated)	-10	1	9.6*	7	4	7
Cc1cccc(NC(=O)Nc2c(-c3ccc(C(F)(F)F)cc3)nc3ncccn23)c1	/	/	-9	-39	/	/
COc1ccc(NC(C)C(=O)N/N=C/c2ccccc2OCc2ccc(Br)cc2)cc1 (configuration not stated)	19	0	14*	19	14	20*
Cc1ccc(/C=C2/SC(=S)N(CCCC(=O)Nc3ccc(O)cc3)C2=O)cc1	6	2	4	4	/	/
Cc1[nH]c2ccccc2c1C(=O)COC(=O)c1c(-c2ccccc2Cl)noc1C	18	1	9.5*	20	33*	18*
COC(=O)[C@]12C[C@H](CC(=O)N3CCN(C(=O)c4ccco4)CC3)C(=O)N(Cc3ccccc3)C1=C[C@H](C1CCCC1)O[C@@H]2C	/	/	8	3	/	/
COC(=O)[C@]12C[C@H](CC(=O)NCC34CC5CC(CC(C5)C3)C4)C(=O)N(Cc3ccccc3)C1=C[C@H](C1CCCC1)O[C@@H]2C	/	/	0	4	/	/
O=C(NC(Cc1c[nH]c2ccccc12)C(=O)OCC(=O)c1cccc2ccccc12)c1cccs1 (configuration not stated)	23	-8	9.5*	10	9	8.9*
Cc1ccc2c3c(cccc13)-c1ccccc1C2=O	18	-27	-17	-77	/	/
CC(C)[C@H](NC(=O)c1ccc(Cl)c(Cl)c1)C(=O)N1CCC[C@H]1C(=O)NCCc1ccccc1Cl	/	/	2	7	/	/
COc1cccc(OC)c1C(=O)Nc1cccc(-c2nc3ccccc3[nH]2)c1	4	0	8.7*	5	-10	-3
CC(=O)c1cccc(NC(=O)C2CCCC2)c1	-5	0	9.5*	-1	-7	-3
Cc1ccc(N=C2NC(=O)/C(=C\c3ccsc3)S2)c(C)c1	4	4	8.8*	11	32*	20*
N=c1c2c(ncn1Cc1ccco1)Oc1c(ccc3ccccc13)C2c1ccccc1 (configuration not stated)	34	-14	9.3*	7	4	8
C=CCOC(=O)N[C@H](c1ccc2ccccc2c1)[C@H](C)/C=C/CC(=O)OC	/	/	-3	-1	/	/
SMILES	FAS-TE inh	SENP1 inh	ADAM17 inh	ADAM10 inh	ADAM10 counter	ADAM17 confirm
COc1c([N+](=O)[O-])c(=O)oc2ccccc12	-11	0	-3	-5	/	/
CCOC(=O)c1ccc(N2C(=O)c3n[nH]c(C)c3C2c2ccc(OC)cc2OC)cc1 (configuration not stated)	12	2	8.7*	17	16	10*
Cc1ccccc1C(=O)OCC(=O)Nc1cccc(S(=O)(=O)N2CCCCC2)c1	18	1	2	-3	/	/
CN(C)c1ccc(NC(=O)c2ccc(COc3cccc(Cl)c3)o2)cc1	20	5	10*	17	18	12*
Cc1cc(C)n(C(=O)/C(C#N)=N\Nc2ccccc2[N+](=O)[O-])n1	-4	-2	2	1	/	/
O=C(Nc1cccc(S(=O)(=O)NC2=NCCCCC2)c1)c1cc(-c2ccccc2)nc2ccccc12	37	-3	-3	-9	/	/
CC(C)N1Cc2nnn(Cc3ccc(F)cc3)c2-c2cc(F)ccc2S1(=O)=O	/	/	-3	-2	/	/
N#C/C(=N\Nc1ccccc1Cl)C(=O)c1ccccc1	-5	3	-4	-9	/	/
CCOC(=O)[C@@]12CN(C(=O)OC(C)(C)C)CC=C1N(Cc1ccc(OC)cc1)C(=O)[C@H]2CC(=O)NCCc1ccccc1OC	/	/	2	5	/	/
O=C(Nc1ccc2c(c1)OCO2)OC1CCC12CCCCC2 (configuration not stated)	/	/	4	7	/	/
COc1ccc(C(O)c2nc(-c3cccc(O)c3)cs2)cc1 (configuration not stated)	-1	1	0	-9	/	/
Cc1ccc(NC(=O)c2ccccc2)cc1	-6	1	-3	-9	/	/
COC(=O)c1cc2c(c3c4cc(OC)ccc4n(S(=O)(=O)c4ccc(F)cc4)c13)C(=O)N(C)C2	/	/	-2	-12	/	/
O=C(N/N=C/c1cc(Cl)cc([N+](=O)[O-])c1O)C1CC1	4	4	-1	5	/	/
CC(C)(C)c1ccc(NC(=O)COC(=O)c2ccc(NS(=O)(=O)c3ccc(F)c(F)c3)cc2)cc1	32	0	9.6*	14	42*	20*
NC1=NC2(CCC(c3ccccc3)CC2)n2c(nc3ccccc32)N1 (configuration not stated)	-17	2	9.0*	0	12	7
Cc1ccc(S(=O)(=O)N(C)C)cc1-n1c(SCC(=O)Nc2ccc(F)cc2Cl)nc2ccccc2c1=O	23	1	5	6	/	/
CSc1ncccc1C(=O)OCC(=O)c1ccc(S(=O)(=O)N2CCCCC2)cc1	22	2	3	14	/	/

From PubChem BioAssay
